{"source": "ChEMBL document CHEMBL1154414", "about": "“In vitro and in vivo activities of T-705 against arenavirus and bunyavirus infections” (Antimicrob Agents Chemother, 2007)", "key": {"Punta Toro virus [1]": {"system": "Punta Toro virus", "assay": "Antiviral activity against 500 PFU Punta Toro virus Adames infected C57BL/6 mouse assessed as animals with detectable virus level in serum at 30 mg/kg, po twice daily administered 4 hrs before viral challenge measured on day 3 of viral infection", "assay_type": "functional", "how_it_was_run": "(§1)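 T-705 was suspended in 0.4% carboxymethylcellulose and given by oral gavage twice daily. Mice were infected subcutaneously with PTV. Five mice per group (10 placebo) were sacrificed on day 3 or 4. Liver homogenate or serum was serially diluted onto triplicate LLC-MK2 monolayers, and CPE was read at 6–8 days. The detection limit was 2.8 log10 CCID50 per 0.1 g liver or 0.1 ml serum.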"}, "Punta Toro virus [2]": {"system": "Punta Toro virus", "assay": "Antiviral activity against 500 PFU Punta Toro virus Adames infected C57BL/6 mouse assessed as animals with detectable virus level in serum at 5 mg/kg, po twice daily administered 4 hrs before viral challenge measured on day 3 of viral infection", "assay_type": "functional", "how_it_was_run": "as §1"}, "Punta Toro virus [3]": {"system": "Punta Toro virus", "assay": "Antiviral activity against 500 PFU Punta Toro virus Adames infected C57BL/6 mouse assessed as mean serum ALT levels at 10 mg/kg, po twice daily administered 4 hrs before viral challenge measured on day 3 of viral infection", "assay_type": "functional", "how_it_was_run": "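Subcutaneous PTV infection was followed by oral gavage twice daily with drug suspended in 0.4% CMC. Serum was collected from 5 sacrificed mice per group (10 placebo) on day 3 or 4. ALT activity was measured by kinetic assay, and sham-infected mice set the baselines.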"}, "Punta Toro virus [4]": {"system": "Punta Toro virus", "assay": "Antiviral activity against 500 PFU Punta Toro virus Adames infected C57BL/6 mouse assessed as protection against viral infection at 10 mg/kg, po twice daily for 5 to 7 days twice daily administered 4 hrs before viral challenge", "assay_type": "functional", "how_it_was_run": "(§2)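 PTV was inoculated subcutaneously into mice in groups of 15 (25–30 placebo). Dosing was by oral gavage twice daily for 5–7 days, with T-705 suspended in 0.4% CMC and ribavirin in saline. Remaining animals were observed 21–28 days for survival and day of death. Test doses had first been checked for tolerance in uninfected animals.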"}, "Punta Toro virus [5]": {"system": "Punta Toro virus", "assay": "Antiviral activity against 50 PFU Punta Toro virus Adames infected C57BL/6 mouse assessed as survival at 10 mg/kg, po twice daily for 5 days administered 24 hrs post viral challenge", "assay_type": "functional, organism-based", "design": "dose 10 mg/kg", "how_it_was_run": "(§3)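 Groups of 15 mice (25–30 placebo) were inoculated subcutaneously with PTV. Drug in 0.4% carboxymethylcellulose was given by oral gavage twice daily.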"}, "Punta Toro virus [6]": {"system": "Punta Toro virus", "assay": "Antiviral activity against Punta Toro virus Adames infected Syrian golden hamster assessed as survival at 60 mg/kg, po twice daily for 6 days administered 4 hrs before viral challenge", "assay_type": "functional"}, "Punta Toro virus [7]": {"system": "Punta Toro virus", "assay": "Antiviral activity against Punta Toro virus Adames infected Syrian golden hamster assessed as mean day of death at 60 mg/kg, po twice daily for 6 days administered 4 hrs before viral challenge", "assay_type": "functional"}, "Punta Toro virus [8]": {"system": "Punta Toro virus", "assay": "Antiviral activity against 500 PFU Punta Toro virus Adames infected C57BL/6 mouse assessed as survival at 100 mg/kg, po twice daily for 5 days administered 4 hrs before viral challenge", "assay_type": "functional, organism-based", "design": "dose 100 mg/kg", "how_it_was_run": "as §2"}, "Punta Toro virus [9]": {"system": "Punta Toro virus", "assay": "Antiviral activity against 500 PFU Punta Toro virus Adames infected C57BL/6 mouse assessed as survival at 50 mg/kg, po twice daily for 5 days administered 4 hrs before viral challenge", "assay_type": "functional, organism-based", "design": "dose 50 mg/kg", "how_it_was_run": "as §2"}, "Punta Toro virus [10]": {"system": "Punta Toro virus", "assay": "Antiviral activity against 500 PFU Punta Toro virus Adames infected C57BL/6 mouse assessed as survival at 75 mg/kg, po twice daily for 5 days administered 4 hrs before viral challenge", "assay_type": "functional, organism-based", "design": "dose 75 mg/kg", "how_it_was_run": "as §2"}, "Punta Toro virus [11]": {"system": "Punta Toro virus", "assay": "Antiviral activity against 500 PFU Punta Toro virus Adames infected C57BL/6 mouse assessed as mean day of death at 200 mg/kg, po twice daily for 5 days administered 4 hrs before viral challenge", "assay_type": "functional", "how_it_was_run": "as §3"}, "Punta Toro virus [12]": {"system": "Punta Toro virus", "assay": "Antiviral activity against 500 PFU Punta Toro virus Adames infected C57BL/6 mouse assessed as mean day of death at 100 mg/kg, po twice daily for 5 days administered 4 hrs before viral challenge", "assay_type": "functional", "how_it_was_run": "as §3"}, "Punta Toro virus [13]": {"system": "Punta Toro virus", "assay": "Antiviral activity against 500 PFU Punta Toro virus Adames infected C57BL/6 mouse assessed as mean viral titer per 0.1 g of liver at 100 mg/kg, po administered 4 hrs before viral challenge measured on day 4 of viral infection", "assay_type": "functional", "how_it_was_run": "(§4)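 Mice were infected subcutaneously with PTV and dosed by oral gavage twice daily; 5 per group (10 placebo) were killed on day 3 or 4. Liver homogenate or serum was serially diluted onto triplicate LLC-MK2 monolayers, and CPE was read 6–8 days later. 50% endpoints gave log10 CCID50 per 0.1 g liver or 0.1 ml serum. Detection range was 2.8–9.5; undetectable samples were assigned <2.8.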"}, "Punta Toro virus [14]": {"system": "Punta Toro virus", "assay": "Antiviral activity against 500 PFU Punta Toro virus Adames infected C57BL/6 mouse assessed as mean viral titer per 0.1 g of liver at 50 mg/kg, po administered 4 hrs before viral challenge measured on day 4 of viral infection", "assay_type": "functional", "how_it_was_run": "as §4"}, "Enterovirus": {"system": "Enterovirus", "assay": "Antiviral activity against Rhinovirus", "assay_type": "functional, organism-based"}, "Punta Toro virus [15]": {"system": "Punta Toro virus", "assay": "Antiviral activity against Punta Toro virus Adames infected Syrian golden hamster assessed as animals with detectable virus level in serum at 15 mg/kg, po twice daily administered 4 hrs before viral challenge measured on day 4 of viral infection", "assay_type": "functional"}, "Punta Toro virus [16]": {"system": "Punta Toro virus", "assay": "Antiviral activity against Punta Toro virus Adames infected Syrian golden hamster assessed as survival at 15 mg/kg, po twice daily for 6 days administered 4 hrs before viral challenge", "assay_type": "functional"}, "Tacaribe virus": {"system": "Tacaribe virus", "assay": "Antiviral activity against Tacaribe virus TRVL11573 assessed as reduction of 1 log10 unit viral titer yields after 7 to 8 days", "assay_type": "functional", "details": "Mammarenavirus tacaribeense"}, "Pichinde virus [17]": {"system": "Pichinde virus", "assay": "Antiviral activity against Pichinde virus An 4763 infected Syrian golden hamster assessed as animals with detectable virus level in liver at 15 mg/kg, po twice daily for 7 days administered 4 hrs before viral-challenge measured on day 7 of viral infection", "assay_type": "functional"}, "Pichinde virus [18]": {"system": "Pichinde virus", "assay": "Antiviral activity against Pichinde virus An 4763 infected Syrian golden hamster assessed as mean serum ALT levels at 60 mg/kg, po twice daily for 7 days administered 4 hrs before viral-challenge measured on day 7 of viral infection", "assay_type": "functional"}, "Punta Toro virus [19]": {"system": "Punta Toro virus", "assay": "Antiviral activity against 500 PFU Punta Toro virus Adames infected C57BL/6 mouse assessed as mean serum ALT levels at 25 mg/kg, po twice daily administered 4 hrs before viral challenge measured on day 4 of viral infection", "assay_type": "functional", "how_it_was_run": "(§5)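 C57BL/6 mice received subcutaneous PTV, then oral gavage twice daily for 5–7 days. T-705 was given in 0.4% CMC and ribavirin in saline. Five mice per group (10 placebo) were killed on day 3 or 4, and serum was collected. ALT activity was measured by kinetic assay. Three sham-infected mice set baselines.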"}, "Punta Toro virus [20]": {"system": "Punta Toro virus", "assay": "Antiviral activity against 500 PFU Punta Toro virus Adames infected C57BL/6 mouse assessed as mean day of death at 5 mg/kg, po twice daily for 5 days administered 4 hrs before viral challenge", "assay_type": "functional", "how_it_was_run": "as §3"}, "Punta Toro virus [21]": {"system": "Punta Toro virus", "assay": "Antiviral activity against 500 PFU Punta Toro virus Adames infected C57BL/6 mouse assessed as mean viral titer per 0.1 g of liver at 5 mg/kg, po twice daily administered 4 hrs before viral challenge measured on day 3 of viral infection", "assay_type": "functional", "how_it_was_run": "as §4"}, "[22]": {"assay": "Cytotoxicity against african green monkey Vero cells after 7 to 8 days by neutral-red dye uptake assay", "assay_type": "cell-based", "details": "chlorocebus sabaeus", "how_it_was_run": "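Subconfluent (50-70%) Vero cells received half-log drug dilutions without virus and were held at 37°C, 5% CO2 for 7-8 days. Cells were stained with 0.034% neutral red for 2 h, and the dye was extracted 30 min in ethanol with Sorenson's citrate buffer. Absorbance was read at 540 nm as % of untreated controls. CC50 was derived by regression.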"}, "Punta Toro virus [23]": {"system": "Punta Toro virus", "assay": "Antiviral activity against 500 PFU Punta Toro virus Adames infected C57BL/6 mouse assessed as mean serum ALT levels at 75 mg/kg, po twice daily administered 4 hrs before viral challenge measured on day 4 of viral infection", "assay_type": "functional", "how_it_was_run": "as §5"}}, "note": "Activity calls are given as the source filed them. The calls are words filed in the database; no cut-off is given here."}
{"smiles": "NC(=O)c1nc(F)cnc1O", "note": "[FAVIPIRAVIR]", "values": [{"measurement": "Activity", "setting": "Punta Toro virus [1]", "result": 80, "unit": "%"}, {"measurement": "Activity", "setting": "Punta Toro virus [2]", "result": 100, "unit": "%"}, {"measurement": "Activity", "setting": "Punta Toro virus [3]", "result": 501, "unit": "IU/L"}, {"measurement": "Activity", "setting": "Punta Toro virus [4]", "result": 90, "unit": "%"}, {"measurement": "Activity", "setting": "Punta Toro virus [5]", "result": "inactive"}, {"measurement": "survival at 60 mg/kg", "setting": "Punta Toro virus [6]", "result": 90, "unit": "%"}, {"measurement": "Activity", "setting": "Punta Toro virus [7]", "result": 6, "unit": "days"}, {"measurement": "Activity", "setting": "Punta Toro virus [8]", "result": "Active"}, {"measurement": "Activity", "setting": "Punta Toro virus [9]", "result": "Active"}, {"measurement": "Activity", "setting": "Punta Toro virus [10]", "result": "Active"}, {"measurement": "Activity", "setting": "Punta Toro virus [11]", "result": 8, "unit": "days"}, {"measurement": "Activity", "setting": "Punta Toro virus [12]", "result": ">21", "unit": "days"}, {"measurement": "log10CCID50", "setting": "Punta Toro virus [13]", "result": "<2.8"}, {"measurement": "log10CCID50", "setting": "Punta Toro virus [14]", "result": "<2.8"}, {"measurement": "EC50", "setting": "Enterovirus", "result": 146, "unit": "µM"}, {"measurement": "Activity", "setting": "Punta Toro virus [15]", "result": 100, "unit": "%"}, {"measurement": "survival at 15 mg/kg", "setting": "Punta Toro virus [16]", "result": 50, "unit": "%"}, {"measurement": "EC90", "setting": "Tacaribe virus", "result": 6, "unit": "µM"}, {"measurement": "Activity", "setting": "Pichinde virus [17]", "result": 100, "unit": "%"}, {"measurement": "Activity", "setting": "Pichinde virus [18]", "result": 23, "unit": "IU/L"}, {"measurement": "Activity", "setting": "Punta Toro virus [19]", "result": 69, "unit": "IU/L"}, {"measurement": "Activity", "setting": "Punta Toro virus [20]", "result": 4.9, "unit": "days"}, {"measurement": "log10CCID50", "setting": "Punta Toro virus [21]", "result": "<2.8"}]}
{"smiles": "NC(=O)c1ncn([C@@H]2O[C@H](CO)[C@@H](O)[C@H]2O)n1", "note": "[RIBAVIRIN]", "values": [{"measurement": "CC50", "setting": "[22]", "result": 156, "unit": "µM"}, {"measurement": "Activity", "setting": "Punta Toro virus [23]", "result": 38, "unit": "IU/L"}]}
